This is a sample that favours compounds with a hit; in the whole collection about 12% have one here.
WT yeast gro inh: growth inhibition of WT strain, primary screen, mitochondrial fusion inhibitor project, WT and mutant strains, chemical genetic; mitochondrial fusion phenotypic screen; inhibition, % at 10 µM; 2.1% of 190,000 active; AID 1362, 2008; in the data active = inhibition above about 58%; tested in S. cerevisiae
Diaphorase inh: diaphorase inhibitors and chemical oxidizers, primary screen, counter-screen for diaphorase-coupled primary assays, biochemical, uHTS, resorufin fluorescence. inhibition, % at 20 µM. 0.69% of 190,000 active. diaphorase resazurin-to-resorufin fluorescence, NADH, 16 min; bacterial (C. kluyveri) enzyme, not human;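 active = primary screen inhibition at 20 µM above a set limit, cut at about 50% in these data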;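 also: plate controls were DMSO with full reaction for no effect and wells lacking NADH for full effect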
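Assay system – diaphorase enzyme from Clostridium kluyveri · Amount – diaphorase 0.14 U/mL (working solution) · Times – reaction incubation of 16 min at room temperature · Controls – No-NADH positive control and DMSO neutral control · Signal – resorufin fluorescence 544/590 nm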
KCC2 mod: KCC2 cotransporter modulators, thallium flux, primary screen, cell-based, HEK293 KCC2, FluoZin-2 fluorescence, MLSMR | AID 1456, 2008 | 2.2% of 190,000 active | B-score of Tl+ flux slope (higher = more flux/activation; lower = inhibition) at 10 µM | Solute carrier family 12 member 5 (Homo sapiens), Q9H2X9 | KCC2 cells, thallium flux FluoZin-2 fluorescence;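 active = thallium flux slope and its plate-corrected score both differing from the plate sample mean at a set confidence after two filtering rounds, in either direction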;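 also: slope of fluorescence scaled to starting intensity during 10 to 20 s after thallium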
Diaphorase act: compounds boosting diaphorase resazurin reduction – biochemical, uHTS, resorufin fluorescence, counter-screen for diaphorase-coupled primary assays, primary screen; Diaphorase/resazurin coupled assay, 16 min; active compounds read high; 1 = vehicle wells, 0 = NADH-free wells; activation factor at 20 µM; 0.005% of 190,000 active; AID 1229, 2008;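 active = diaphorase activity raised at least twofold by the compound at 20 µM; inactive = activation factor below 2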
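Test system: Clostridium kluyveri diaphorase, purified enzyme. Buffer or medium: 50 mM HEPES pH 7.4 buffer plus MgCl2 and Tween 20. Also added: 0.114 mM NADH and 0.1 mM resazurin, final amounts. Dosing: compound 20 µM once, DMSO 1%. Schedule: 16 min enzyme reaction, ambient temperature. Detection: fluorescence of resorufin, 544 nm excitation, 590 nm emission.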
ROMK primary: ROMK potassium channel modulators, primary screen, cell-based, thallium flux, MLSMR library; Tet-inducible ROMK, thallium flux fluorescence; actives lie on both sides; B-score at 10 µM; 2% of 130,000 active; AID 1918, 2009;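 active = signal ratio slope over the read window, or its plate-corrected B-score, at least 3 SD from the plate mean, either direction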;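 also: B-score of the F/F0 ratio slope over 7 to 12 s after thallium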
Target sequence (P48048 whole entry, looked up): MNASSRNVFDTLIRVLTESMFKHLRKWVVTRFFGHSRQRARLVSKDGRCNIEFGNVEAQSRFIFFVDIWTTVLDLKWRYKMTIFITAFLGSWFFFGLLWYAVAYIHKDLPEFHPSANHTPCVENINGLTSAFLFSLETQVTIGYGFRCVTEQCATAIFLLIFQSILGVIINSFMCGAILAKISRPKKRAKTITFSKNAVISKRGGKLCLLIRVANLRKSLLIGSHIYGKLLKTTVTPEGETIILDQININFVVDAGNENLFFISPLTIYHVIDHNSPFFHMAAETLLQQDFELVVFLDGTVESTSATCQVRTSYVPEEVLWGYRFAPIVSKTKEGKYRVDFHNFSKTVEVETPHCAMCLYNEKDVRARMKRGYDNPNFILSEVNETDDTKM
Lmaj promast: Leishmania major promastigote growth inhibition, primary screen; Leishmania major promastigotes, resazurin fluorescence viability; inhibition, % at 10 µM; 9% of 200,000 active; in the data active = inhibition above about 50%;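 also: promastigotes grown with compound for 44 hours at 28 °C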
* marks the source's active call; other numbers are inactive results; nt = no result given.

SMILES	WT yeast gro inh	Diaphorase inh	KCC2 mod	Diaphorase act	ROMK primary	Lmaj promast
COc1ccc(C(=O)C2CCCN(Cc3ccon3)C2)cc1OC (stereo unspecified)	7	-1	-0.029	1	-0.98	12
O[C@@H]1CCCC[C@H]1N1CCC(c2ccccc2)CC1	-16	1	1.4	1	nt	65*
O=C(Oc1ccc([N+](=O)[O-])cc1)N1CCC(N2CCCCC2)CC1	9	4	0.061	1	1	93*
CC(=O)Nc1ccc(OC(=O)N2CCCCC2)cc1	2	5	0.32	0.9	0.97	-6
CC(=O)N(C1=NCCCS1)c1ccc(Cl)cc1	-11	-3	0.29	1	nt	96*
O=C1NC(=O)N(Cc2ccc(F)cc2)C(=O)/C1=C\c1ccc([N+](=O)[O-])s1	nt	nt	-0.093	nt	0.35	nt
CC[N+](CC)(CC)CCCOC(=O)C(O)(c1ccccc1)C1CCCCC1 (stereo unspecified)	-6	16	1.3	0.8	nt	-3
COC(=O)C1=Nc2ccccc2/C1=C\c1c(O)n(-c2ccc(Br)cc2)c(=O)[nH]c1=O	0	15	1.7	0.8	0.68	67*
Cn1ccc(NC(=O)CCl)n1	-2	-12	0.037	1.1	nt	18
O=c1[nH]c(=O)n(Cc2ccco2)c(O)c1C=NCCN1CCNCC1	nt	nt	0.28	nt	nt	nt
CC/C(=N\Nc1ccccc1)c1c(O)n(C)c(=O)n(C)c1=O	23	14	-0.36	0.9	nt	61*
CC(=O)c1c(C)n(Cc2ccccc2)c2ccc(O)cc12	nt	nt	0.11	nt	nt	nt
O=P(N[C@@H](c1ccccc1)[C@@H]1C[C@H]1CO)(c1ccccc1)c1ccccc1	2	16	0.062	0.8	0.079	-3
O=C(c1ccc2nc3ccc(Cl)cc3c(=O)n2c1)N1CCC2(CC1)OCCO2	nt	nt	-1.1	nt	nt	-1
CCOC(=O)c1ccc(N=C(c2ccccc2)c2c(O)n(C)c(=O)n(C)c2=O)cc1	nt	nt	0.029	nt	nt	nt
O=C(NC(Cc1cnc[nH]1)C(=O)O)c1ccccc1 (stereo unspecified)	0	0	-0.29	1	-0.19	-2
COc1ccccc1-n1c(O)c(/C=N/NC(=S)Nc2ccccc2)c(=O)[nH]c1=S	nt	nt	-0.55	nt	nt	nt
COP(=O)(NC(=O)C(Cl)(Cl)Cl)OC	nt	nt	4.6e-05	nt	-0.11	nt
COc1cccc(C2(O)CCN(Cc3ccncc3)CC2)c1	-2	nt	-0.19	nt	-0.64	92*
Oc1c(Br)cc(Br)cc1Oc1ccc(Br)cc1Br	95	17	6*	0.8	0.53	-6
Cc1ccc(C(=O)Nc2ccc(Cl)cc2C(=O)c2ccccc2)cc1	nt	nt	0.58	nt	nt	99*
O=c1c2ccccc2nc(-c2cccs2)n1-c1ccccc1	-5	4	-0.37	1	nt	1
CCOC(=O)C(NC(=O)CCl)(Nc1ccc(C(O)(C(=O)OCC)C(F)(F)F)cc1)C(F)(F)F (stereo unspecified)	7	13	0.7	0.9	1.1	6
Nc1cc(Cl)c2nonc2c1[N+](=O)[O-]	-4	44	-0.22	0.6	nt	98*
COc1ccc(C(=O)C2CCCN(C3CSCCSC3)C2)cc1OC (stereo unspecified)	0	20	0.16	0.8	0.18	18
SMILES	WT yeast gro inh	Diaphorase inh	KCC2 mod	Diaphorase act	ROMK primary	Lmaj promast
O=C(c1ccc2c(c1)OCO2)C1CCCN(CC2CCCCC2)C1 (stereo unspecified)	15	25	0.26	0.7	-2.2	91*
Cc1ccc(N(C)C(=O)Oc2ccc(C(=O)c3ccc(Cl)cc3)cc2)cc1	11	9	0.58	0.9	nt	0
COc1ccc(N2C(=O)NC(=O)/C(=C\c3ccc([N+](=O)[O-])s3)C2=O)cc1	18	33	2.2	0.7	-1.5	97*
COC(=O)C1=Nc2ccccc2/C1=C\c1c(O)n(-c2ccc(OC)cc2)c(=O)[nH]c1=O	5	6	-0.12	0.9	nt	-3
O=c1c2ccccc2[nH]c(=S)n1-c1ccc2c(c1)OCO2	63*	17	2.7	0.8	-0.42	1
O=C1C2CCN(CC2)C1Cc1ccc(OCc2ccccc2)cc1 (stereo unspecified)	22	11	-0.5	0.9	-0.98	100*
CCOC(=O)N(CC)c1ccc(C(O)(C(=O)OCC)C(F)(F)F)cc1 (stereo unspecified)	-6	23	0.34	0.8	nt	98*
CN1C(=O)C(=Cc2c(OCc3cnc(Cl)s3)ccc3ccccc23)C(=O)N(C)C1=O	8	13	-0.1	0.9	-1.1	89*
O=C1/C(=C\c2cc3c(cc2Br)OCO3)N2CCC1CC2	-7	2	-1.5	1	-2	63*
CCOC(=O)Cn1cc([N+](=O)[O-])nc1[N+](=O)[O-]	-4	6	-1.7	0.9	0.15	99*
CCn1c(NN=O)nc2ccccc21	3	4	5.5	1	nt	53*
Cc1ccnc(-n2c(C)cc(C=C3C(=O)N(C)C(=S)N(C)C3=O)c2C)c1	-3	16	nt	0.8	nt	51*
CCOC(=O)c1nc2ccccc2c(=O)n1-c1ccc(C)cc1	nt	11	-0.27	0.9	0.41	-1
CCCCCc1cc(O)c2c3c(c(=O)oc2c1)CN(C)CC3	49	-15	0.61	1.2	-0.4	99*
CSc1nc(N2CCN(C)CC2)c2ccccc2n1	12	57*	1	0.4	0.14	3
CCN(CC)CCCNC(=O)c1c(O)c2ccccc2n(Cc2ccccc2)c1=O	5	-3	0.98	1	-1.2	100*
CCOP(=O)(OCC)C(NC(=O)c1ccccc1)=C(Cl)Cl	6	3	-0.42	1	1.2	-5
O=C1OC(c2ccc([N+](=O)[O-])cc2)=N/C1=C/N1CC2CC(C1)c1cccc(=O)n1C2 (stereo unspecified)	nt	nt	-5.2	nt	nt	nt
COC(=O)c1c(C)[nH]c(C(=O)C(Cc2ccccc2)N(C)C)c1C (stereo unspecified)	3	-6	-0.38	1.1	-0.51	100*
O=c1cccc2n1CC1CC2CN(S(=O)(=O)c2ccc(F)cc2)C1 (stereo unspecified)	22	15	0.011	0.8	0.23	-5
CCN1C(=O)/C(=C/c2ccc(N(CC)CC)cc2OC)C(=O)NC1=S	15	25	0.7	0.7	-0.45	99*
O=C(COc1ccccc1)N1CCN(CC2CC3C=CC2C3)CC1 (stereo unspecified)	4	-3	0.97	1	nt	91*

Screening results from PubChem.
